Measured values as given in ChEMBL document CHEMBL1156669, “Aldehyde dehydrogenase inhibitors: alpha,beta-acetylenic N-substituted aminothiolesters are reversible growth inhibitors of normal epithelial but irreversible apoptogens for cancer epithelial cells from human prostate in culture” (Eur J Med Chem, 2008).
pIC50: −log10 of the molar value. Blank lines part the entries; values can stand above or below the compound they belong to.

What was measured:
[1] = Growth inhibition of human androgen-resistant ME cells after 3 days; format: functional; settings: 72 h
Method in brief: (§1)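 MOP (androgen-sensitive, LNCaP grown long-term in steroid-deprived medium) and ME (from regrown MOP xenografts under androgen) in RPMI 1640 with 5% charcoal-treated FCS. Seeded 1 × 10⁵ cells per well in 24-well plates, compound added at 4 h, cell count by Coulter counter after 3 days. IC50 is the mean of three experiments.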

[2] = molecular target: T1, Aldehyde dehydrogenase, dimeric NADP-preferring (Homo sapiens) (UniProt P30838); assay: Inhibition of ALDH3 in human DU145 cells at 2.5 uM after 3 days; format: cell-based; settings: DU-145
T1 sequence (whole entry): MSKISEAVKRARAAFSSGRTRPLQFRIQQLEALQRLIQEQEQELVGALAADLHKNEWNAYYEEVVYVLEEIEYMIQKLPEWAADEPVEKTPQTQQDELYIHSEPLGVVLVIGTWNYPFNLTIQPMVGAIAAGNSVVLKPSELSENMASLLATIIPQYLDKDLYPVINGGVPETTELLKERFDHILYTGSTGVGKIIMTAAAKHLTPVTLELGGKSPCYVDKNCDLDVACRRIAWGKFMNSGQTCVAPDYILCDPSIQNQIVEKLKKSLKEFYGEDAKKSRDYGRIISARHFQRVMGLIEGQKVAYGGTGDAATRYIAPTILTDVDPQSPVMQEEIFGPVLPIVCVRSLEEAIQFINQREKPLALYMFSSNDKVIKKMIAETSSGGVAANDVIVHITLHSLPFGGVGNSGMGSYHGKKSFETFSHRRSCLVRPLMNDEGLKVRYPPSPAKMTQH
Method in brief: (§2)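 DU145 treated for 3 days, trypsinised, washed in PBS and lysed in 60 mM sodium phosphate pH 7 with 1% Triton X-100 and 1 mM EDTA, 30 min at 4 °C; lysate spun at 48,000g for 30 min. ALDH1: supernatant in phosphate pH 8.5, 1 mM EDTA, 100 mM KCl, 2.35 mM NAD, propanal substrate. ALDH3: 5 mM benzaldehyde, 2.5 mM NADP, 1 mM pyrazole. Two experiments in duplicate.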

DU-145 [3] = assay: Reversal of growth inhibition in human DU145 cells assessed as increase in cell number at 10 uM on day 3 replaced with fresh medium without drug and measured after 8 days; format: functional
Method in brief: (§3)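 Cells were treated for 3 days. The medium was then aspirated, the sheet washed with PBS and fresh drug-free medium added, followed by 5 more days of culture. Growth measured on day 8 as adherent-cell protein and expressed relative to the day-3 protein content of parallel wells. Two experiments in duplicate.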

[4] = molecular target: T2, Aldehyde dehydrogenase 1A1 (Homo sapiens) (UniProt P00352); assay: Inhibition of ALDH1 in human DU145 cells at 5 uM after 3 days; format: cell-based; settings: DU-145; method in brief: as §2
T2 sequence (whole entry): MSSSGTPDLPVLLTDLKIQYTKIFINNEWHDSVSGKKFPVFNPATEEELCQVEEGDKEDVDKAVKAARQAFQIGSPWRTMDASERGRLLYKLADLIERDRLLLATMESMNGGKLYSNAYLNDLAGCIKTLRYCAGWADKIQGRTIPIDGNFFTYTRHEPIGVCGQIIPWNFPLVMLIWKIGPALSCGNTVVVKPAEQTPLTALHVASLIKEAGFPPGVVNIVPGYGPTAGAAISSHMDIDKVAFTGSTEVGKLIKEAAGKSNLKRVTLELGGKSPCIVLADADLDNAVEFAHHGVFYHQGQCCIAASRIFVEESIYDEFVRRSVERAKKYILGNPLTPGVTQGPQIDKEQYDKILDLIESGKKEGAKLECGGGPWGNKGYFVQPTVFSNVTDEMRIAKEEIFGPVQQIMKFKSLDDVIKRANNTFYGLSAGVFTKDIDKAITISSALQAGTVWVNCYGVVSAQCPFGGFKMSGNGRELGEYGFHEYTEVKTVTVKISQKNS

[5] = Growth inhibition of HPEN cells at 10 uM after 3 days; format: cell-based; settings: human
Method in brief: (§4)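 Cells seeded at 1 × 10⁵ per well in 24-well plates; compound added 4 h post-seeding and left for 3 days. Growth inhibition measured as protein content relative to control. HPENC values are means of three experiments in duplicate; DU145 values are means of five experiments in duplicate.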

DU-145 [6] = assay: Reversal of growth inhibition in human DU145 cells assessed as increase in cell number at 15 uM after 8 days; format: functional
Method in brief: (§5)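 Cells seeded in six wells and treated from 4 h after seeding. Two wells were left in the original drug-containing medium for a further 5 days. Growth measured on day 8 as protein content of adherent cells and expressed as the day 8/day 3 ratio. EtOH vehicle controls were handled identically. Two experiments in duplicate.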

DU-145 [7] = assay: Growth inhibition of human DU145 cells at 15 uM after 3 days; format: functional; settings: DU-145, 72 h
Method in brief: (§6)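 Vehicle controls received 0.5% EtOH. Cells seeded at 1 × 10⁵ per well, compound added at 4 h. Growth inhibition measured by protein content at day 3; two experiments, each in duplicate.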

DU-145 [8] = assay: Growth inhibition of human DU145 cells at 2 uM after 3 days; format: functional; settings: DU-145, 72 h; method in brief: as §4
[9] = Growth inhibition of HPEN cells at 2 uM after 3 days; format: cell-based; settings: human; method in brief: as §4
[10] = molecular target: T2, Aldehyde dehydrogenase 1A1 (Homo sapiens); assay: Inhibition of ALDH1 in human DU145 cells at 2.5 uM after 3 days; format: cell-based; settings: DU-145; method in brief: as §2
[11] = Growth inhibition of HPEN cells administered after 3 days; format: cell-based; settings: Homo sapiens, 72 h
Method in brief: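 HPENC in PrEGM with supplement and 10% FCS; 1 × 10⁵ cells per well in 24-well plates, compound added 4 h after seeding once adhered. After 3 days, growth read as protein content. IC50 is the mean of three experiments.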

[12] = molecular target: T1, Aldehyde dehydrogenase, dimeric NADP-preferring (Homo sapiens); assay: Inhibition of ALDH3 in human DU145 cells at 5 uM after 3 days; format: cell-based; settings: DU-145; method in brief: as §2
[13] = Growth inhibition of HPEN cells at 5 uM after 3 days; format: cell-based; settings: human; method in brief: as §4
DU-145 [14] = assay: Growth inhibition of human DU145 cells at 5 uM after 3 days; format: functional; settings: DU-145, 72 h; method in brief: as §4
DU-145 [15] = assay: Growth inhibition of human DU145 cells administered after 3 days; format: functional, cell-based; settings: DU-145, 72 h
Method in brief: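 DU145 in RPMI 1640 with 10% FCS; 1 × 10⁵ cells per well in 24-well plates, compound added 4 h after seeding. After 3 days the adherent sheet was washed twice with PBS and harvested in 0.14 M NaOH, and protein content measured. IC50 is the mean of three experiments.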

DU-145 [16] = assay: Growth inhibition of human DU145 cells at 10 uM after 3 days; format: functional; settings: DU-145, 72 h; method in brief: as §4
[17] = molecular target: T1, Aldehyde dehydrogenase, dimeric NADP-preferring (Homo sapiens); assay: Inhibition of ALDH3 in human DU145 cells at 7.5 uM after 3 days; format: cell-based; settings: DU-145; method in brief: as §2
[18] = Reversal of growth inhibition in HPEN cells assessed as increase in cell number at 15 uM on day 3 replaced with fresh medium without drug and measured after 8 days; format: cell-based; settings: human, 192 h; method in brief: as §3
[19] = Reversal of growth inhibition in HPEN cells assessed as increase in cell number at 10 uM after 8 days; format: cell-based; settings: human, 192 h; method in brief: as §5
DU-145 [20] = assay: Reversal of growth inhibition in human DU145 cells assessed as increase in cell number at 15 uM on day 3 replaced with fresh medium without drug and measured after 8 days; format: functional; method in brief: as §3
[21] = Growth inhibition of HPEN cells at 15 uM after 3 days; format: cell-based; settings: human; method in brief: as §6
[22] = Reversal of growth inhibition in HPEN cells assessed as increase in cell number at 15 uM after 8 days; format: cell-based; settings: human, 192 h; method in brief: as §5
DU-145 [23] = assay: Reversal of growth inhibition in human DU145 cells assessed as increase in cell number at 10 uM after 8 days; format: functional; method in brief: as §5
[24] = Growth inhibition of human androgen-sensitive MOP cells after 3 days; format: functional; settings: 72 h; method in brief: as §1
[25] = molecular target: T2, Aldehyde dehydrogenase 1A1 (Homo sapiens); assay: Inhibition of ALDH1 in human DU145 cells at 7.5 uM after 3 days; format: cell-based; settings: DU-145; method in brief: as §2
MRC5 = assay: Growth inhibition of human MRC5 cells; format: cell-based
[26] = molecular target: T3, Aldehyde dehydrogenase 1, mitochondrial (Saccharomyces cerevisiae) (UniProt P22281); assay: Inhibition of yeast ALDH1 at 600 uM
T3 sequence (whole entry): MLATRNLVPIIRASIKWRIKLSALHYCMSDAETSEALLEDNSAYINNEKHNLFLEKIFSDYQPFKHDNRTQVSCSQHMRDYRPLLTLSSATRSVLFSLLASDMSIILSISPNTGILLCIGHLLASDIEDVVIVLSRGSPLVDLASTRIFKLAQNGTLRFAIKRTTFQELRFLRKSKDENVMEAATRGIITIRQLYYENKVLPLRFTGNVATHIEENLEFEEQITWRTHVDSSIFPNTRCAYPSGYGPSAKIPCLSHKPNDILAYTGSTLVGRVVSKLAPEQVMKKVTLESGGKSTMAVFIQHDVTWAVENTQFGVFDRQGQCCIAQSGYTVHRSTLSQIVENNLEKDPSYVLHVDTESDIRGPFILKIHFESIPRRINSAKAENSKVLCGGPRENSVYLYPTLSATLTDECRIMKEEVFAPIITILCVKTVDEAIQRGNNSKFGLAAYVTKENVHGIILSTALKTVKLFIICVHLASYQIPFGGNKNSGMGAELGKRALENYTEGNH

BaF3 = assay: Induction of apoptosis in mouse BAF3 cells overexpressing bcl2; format: functional, cell-based
[27] = Reversal of growth inhibition in HPEN cells assessed as increase in cell number at 10 uM on day 3 replaced with fresh medium without drug and measured after 8 days; format: cell-based; settings: human, 192 h; method in brief: as §3

inhibition [2]: 40%
inhibition [4]: 20%
inhibition [10]: 3%
inhibition [12]: 60%
pIC50 (DU-145 [15]): 5.03
inhibition [17]: 78%
inhibition [25]: 32%
inhibition [26]: 15%
pIC50 (BaF3): 4.92
Structure (SMILES): CSC(=O)C#CC(C)(C)N1CCOCC1
pIC50 [1]: 5.00
Activity (DU-145 [3]): 2.6
inhibition at 72 h, 10 µM [5]: 11%
Activity (DU-145 [6]): 1.9
inhibition at 15 µM (DU-145 [7]): 88%
inhibition at 2 µM (DU-145 [8]): 0%
inhibition at 72 h, 2 µM [9]: 3%
pIC50 [11]: < 5.00
inhibition at 72 h, 5 µM [13]: 6%
inhibition at 5 µM (DU-145 [14]): 8%
inhibition at 10 µM (DU-145 [16]): 70%
Activity [18]: 2.6
Activity [19]: 0.4
Activity (DU-145 [20]): 1.6
inhibition at 72 h, 15 µM [21]: 37%
Activity [22]: 1.4
Activity (DU-145 [23]): 3
pIC50 [24]: 5.00
pIC50 (MRC5): 4.54
Activity [27]: 1.6

pIC50 (DU-145 [15]): 5.15
Structure (SMILES): CSC(=O)C#CC(C)(C)N1CCc2ccccc21

pIC50 (DU-145 [15]): < 4.00
Structure (SMILES): CSC(C#CC(C)(C)N1CCOCC1)=[N+](C)C

pIC50 (DU-145 [15]): 5.17
Structure (SMILES): CSC(=O)C#CC(C)(C)N1CCCC1

pIC50 (DU-145 [15]): 4.90
Structure (SMILES): CSC(=O)C#CC(C)(C)N(C)c1ccccc1

pIC50 (DU-145 [15]): < 3.22
Structure (SMILES): CSC(=O)C#CC(C)(C)[N+](C)(C)C
pIC50 [11]: 3.23

pIC50 (DU-145 [15]): 5.85
Structure (SMILES): CSC(=O)C#CC(C)(C)N(C)Cc1ccccc1
pIC50 [11]: 5.72

pIC50 (DU-145 [15]): 5.22
Structure (SMILES): CSC(=O)C#CC(C)(C)N(C)CCc1ccccc1
